Results taken from ChEMBL document CHEMBL5696442, “Discovery of type II inhibitors of TGFβ-activated kinase 1 (TAK1) and mitogen-activated protein kinase kinase kinase kinase 2 (MAP4K2)” (J Med Chem, 2015).

Experiments:
[1] = biological target: Mitogen-activated protein kinase 9 (Homo sapiens, UniProt P45984); assay: Inhibition of JNK2 Lys2 labeling site in human Huh-7 cell lysate at 1 uM by KiNativ Profiling analysis relative to control; assay type: subcellular
[2] = biological target: Tyrosine-protein kinase CSK (Homo sapiens, UniProt P41240); assay: Inhibition of CSK ACT labeling site harbouring VSDFGLTKEASSTQDTGKLPVKWTAPEALR in human Huh-7 cell lysate at 1 uM by KiNativ Profiling analysis relative to control; assay type: subcellular
[3] = biological target: Tyrosine-protein kinase ABL2 (Homo sapiens, UniProt P42684); assay: Inhibition of ARG Lys1 labeling site in human A-375 cells at 0.5 uM by KiNativ Profiling analysis relative to control; assay type: cell-based
Procedure, shortened: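 Intact A375 melanoma cells were treated with compound at 5 or 0.5 μM, then lysed. Lysate kinases were labeled with a lysine-reactive ATP or ADP-biotin probe (KiNativ). Inhibition is read as protection of each kinase labeling site from probe labeling.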

[4] = biological target: T1, Aurora kinase A (Homo sapiens) (UniProt O14965); assay: Inhibition of AurA Lys2 labeling site in human A-375 cells at 5 uM by KiNativ Profiling analysis relative to control; assay type: cell-based
T1 sequence (whole entry): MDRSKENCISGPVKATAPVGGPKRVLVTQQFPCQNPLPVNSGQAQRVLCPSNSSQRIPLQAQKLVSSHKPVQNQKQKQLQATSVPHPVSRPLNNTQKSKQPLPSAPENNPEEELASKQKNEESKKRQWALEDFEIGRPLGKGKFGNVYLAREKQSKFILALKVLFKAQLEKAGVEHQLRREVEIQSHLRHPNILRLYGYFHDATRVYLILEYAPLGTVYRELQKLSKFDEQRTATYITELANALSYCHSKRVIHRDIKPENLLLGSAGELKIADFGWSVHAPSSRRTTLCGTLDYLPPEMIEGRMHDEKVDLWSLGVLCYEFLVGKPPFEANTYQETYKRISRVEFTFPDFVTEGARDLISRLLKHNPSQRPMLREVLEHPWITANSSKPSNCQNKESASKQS
Procedure, shortened: (§1)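 Live A375 melanoma cells were treated with compound at 5 or 0.5 μM, then lysed. The lysates were labeled with a lysine-reactive ATP or ADP-biotin probe. Kinase protection from probe labeling was measured by KiNativ.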

[5] = biological target: Serine/threonine-protein kinase Chk2 (Homo sapiens) (UniProt O96017); assay: Inhibition of CHK2 Lys1 labeling site in human A-375 cells at 5 uM by KiNativ Profiling analysis relative to control; assay type: cell-based
Procedure, shortened: (§2)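 Live A375 melanoma cells were treated with compound at 5 or 0.5 μM. The cells were then lysed, and the lysates were labeled with a lysine-reactive ATP or ADP-biotin acyl probe (KiNativ). Inhibition is the compound's protection of each kinase labeling-site peptide from probe labeling, relative to untreated control.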

[6] = biological target: T2, Serine/threonine-protein kinase Nek9 (Homo sapiens) (UniProt Q8TD19); assay: Inhibition of NEK9 Lys2 labeling site in human A-375 cells at 5 uM by KiNativ Profiling analysis relative to control; assay type: cell-based
T2 sequence (whole entry): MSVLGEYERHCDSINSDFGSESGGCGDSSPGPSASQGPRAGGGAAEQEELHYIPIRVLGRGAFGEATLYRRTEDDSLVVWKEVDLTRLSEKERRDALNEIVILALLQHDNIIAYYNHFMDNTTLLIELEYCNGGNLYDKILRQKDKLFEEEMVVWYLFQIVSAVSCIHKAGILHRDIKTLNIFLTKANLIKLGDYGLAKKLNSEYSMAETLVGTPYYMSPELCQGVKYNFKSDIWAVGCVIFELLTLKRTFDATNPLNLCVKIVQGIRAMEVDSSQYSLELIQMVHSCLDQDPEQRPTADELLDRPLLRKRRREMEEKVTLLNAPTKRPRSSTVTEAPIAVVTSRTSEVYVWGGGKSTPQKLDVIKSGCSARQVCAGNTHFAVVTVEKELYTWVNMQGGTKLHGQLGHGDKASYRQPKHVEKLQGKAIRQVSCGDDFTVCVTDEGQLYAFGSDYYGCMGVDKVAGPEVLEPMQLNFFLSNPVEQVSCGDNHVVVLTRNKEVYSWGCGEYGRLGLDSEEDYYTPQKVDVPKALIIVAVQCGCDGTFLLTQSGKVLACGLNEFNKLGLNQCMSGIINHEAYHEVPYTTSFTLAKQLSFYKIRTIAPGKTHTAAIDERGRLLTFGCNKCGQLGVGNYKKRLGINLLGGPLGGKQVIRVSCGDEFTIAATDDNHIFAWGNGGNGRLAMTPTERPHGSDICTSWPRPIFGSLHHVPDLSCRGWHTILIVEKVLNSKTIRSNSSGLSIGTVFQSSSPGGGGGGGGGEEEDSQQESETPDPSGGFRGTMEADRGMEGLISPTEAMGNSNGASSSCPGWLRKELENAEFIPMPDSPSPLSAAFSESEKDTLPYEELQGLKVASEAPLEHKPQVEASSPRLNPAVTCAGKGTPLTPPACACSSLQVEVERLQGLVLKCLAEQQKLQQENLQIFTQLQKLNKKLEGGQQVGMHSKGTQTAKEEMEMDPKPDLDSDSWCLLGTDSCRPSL

[7] = biological target: RAC-gamma serine/threonine-protein kinase (Homo sapiens) (UniProt Q9Y243); assay: Inhibition of AKT3 ATP Loop labeling site in human A-375 cells at 0.5 uM by KiNativ Profiling analysis relative to control; assay type: cell-based; procedure, shortened: as §1
[8] = biological target: Cyclin-dependent kinase 2 (Homo sapiens) (UniProt P24941); assay: Inhibition of CDK2 Lys2 labeling site in human A-375 cells at 0.5 uM by KiNativ Profiling analysis relative to control; assay type: cell-based; procedure, shortened: as §2
[9] = biological target: Serine/threonine-protein kinase SMG1 (Homo sapiens) (UniProt Q96Q15); assay: Inhibition of SMG1 ATP labeling site harbouring SYPYLFKGLEDLHLDER in human A-375 cells at 0.5 uM by KiNativ Profiling analysis relative to control; assay type: cell-based
Procedure, shortened: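 Live A375 melanoma cells treated with compound at 5 or 0.5 μM, then lysed. Lysate kinases were labeled with a lysine-reactive ATP or ADP-biotin probe. Inhibition was read as protection of labeling sites from the probe.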

[10] = biological target: Serine/threonine-protein kinase 10 (Homo sapiens) (UniProt O94804); assay: Inhibition of LOK Lys1 labeling site harbouring ETGALAAAKVIETK in human A-375 cells at 0.05 uM by KiNativ Profiling analysis relative to control; assay type: cell-based
[11] = biological target: Serine/threonine-protein kinase WNK2 (Homo sapiens) (UniProt Q9Y3S1); assay: Inhibition of Wnk2 ATP Loop labeling site in human A-375 cells at 0.05 uM by KiNativ Profiling analysis relative to control; assay type: cell-based
[12] = biological target: Mitogen-activated protein kinase kinase kinase kinase 4 (Homo sapiens, UniProt O95819); assay: Inhibition of ZC1/HGK Lys1 labeling site in human A-375 cells at 0.05 uM by KiNativ Profiling analysis relative to control; assay type: cell-based

Sequence of Serine/threonine-protein kinase SMG1 (Homo sapiens) (Q96Q15 whole entry): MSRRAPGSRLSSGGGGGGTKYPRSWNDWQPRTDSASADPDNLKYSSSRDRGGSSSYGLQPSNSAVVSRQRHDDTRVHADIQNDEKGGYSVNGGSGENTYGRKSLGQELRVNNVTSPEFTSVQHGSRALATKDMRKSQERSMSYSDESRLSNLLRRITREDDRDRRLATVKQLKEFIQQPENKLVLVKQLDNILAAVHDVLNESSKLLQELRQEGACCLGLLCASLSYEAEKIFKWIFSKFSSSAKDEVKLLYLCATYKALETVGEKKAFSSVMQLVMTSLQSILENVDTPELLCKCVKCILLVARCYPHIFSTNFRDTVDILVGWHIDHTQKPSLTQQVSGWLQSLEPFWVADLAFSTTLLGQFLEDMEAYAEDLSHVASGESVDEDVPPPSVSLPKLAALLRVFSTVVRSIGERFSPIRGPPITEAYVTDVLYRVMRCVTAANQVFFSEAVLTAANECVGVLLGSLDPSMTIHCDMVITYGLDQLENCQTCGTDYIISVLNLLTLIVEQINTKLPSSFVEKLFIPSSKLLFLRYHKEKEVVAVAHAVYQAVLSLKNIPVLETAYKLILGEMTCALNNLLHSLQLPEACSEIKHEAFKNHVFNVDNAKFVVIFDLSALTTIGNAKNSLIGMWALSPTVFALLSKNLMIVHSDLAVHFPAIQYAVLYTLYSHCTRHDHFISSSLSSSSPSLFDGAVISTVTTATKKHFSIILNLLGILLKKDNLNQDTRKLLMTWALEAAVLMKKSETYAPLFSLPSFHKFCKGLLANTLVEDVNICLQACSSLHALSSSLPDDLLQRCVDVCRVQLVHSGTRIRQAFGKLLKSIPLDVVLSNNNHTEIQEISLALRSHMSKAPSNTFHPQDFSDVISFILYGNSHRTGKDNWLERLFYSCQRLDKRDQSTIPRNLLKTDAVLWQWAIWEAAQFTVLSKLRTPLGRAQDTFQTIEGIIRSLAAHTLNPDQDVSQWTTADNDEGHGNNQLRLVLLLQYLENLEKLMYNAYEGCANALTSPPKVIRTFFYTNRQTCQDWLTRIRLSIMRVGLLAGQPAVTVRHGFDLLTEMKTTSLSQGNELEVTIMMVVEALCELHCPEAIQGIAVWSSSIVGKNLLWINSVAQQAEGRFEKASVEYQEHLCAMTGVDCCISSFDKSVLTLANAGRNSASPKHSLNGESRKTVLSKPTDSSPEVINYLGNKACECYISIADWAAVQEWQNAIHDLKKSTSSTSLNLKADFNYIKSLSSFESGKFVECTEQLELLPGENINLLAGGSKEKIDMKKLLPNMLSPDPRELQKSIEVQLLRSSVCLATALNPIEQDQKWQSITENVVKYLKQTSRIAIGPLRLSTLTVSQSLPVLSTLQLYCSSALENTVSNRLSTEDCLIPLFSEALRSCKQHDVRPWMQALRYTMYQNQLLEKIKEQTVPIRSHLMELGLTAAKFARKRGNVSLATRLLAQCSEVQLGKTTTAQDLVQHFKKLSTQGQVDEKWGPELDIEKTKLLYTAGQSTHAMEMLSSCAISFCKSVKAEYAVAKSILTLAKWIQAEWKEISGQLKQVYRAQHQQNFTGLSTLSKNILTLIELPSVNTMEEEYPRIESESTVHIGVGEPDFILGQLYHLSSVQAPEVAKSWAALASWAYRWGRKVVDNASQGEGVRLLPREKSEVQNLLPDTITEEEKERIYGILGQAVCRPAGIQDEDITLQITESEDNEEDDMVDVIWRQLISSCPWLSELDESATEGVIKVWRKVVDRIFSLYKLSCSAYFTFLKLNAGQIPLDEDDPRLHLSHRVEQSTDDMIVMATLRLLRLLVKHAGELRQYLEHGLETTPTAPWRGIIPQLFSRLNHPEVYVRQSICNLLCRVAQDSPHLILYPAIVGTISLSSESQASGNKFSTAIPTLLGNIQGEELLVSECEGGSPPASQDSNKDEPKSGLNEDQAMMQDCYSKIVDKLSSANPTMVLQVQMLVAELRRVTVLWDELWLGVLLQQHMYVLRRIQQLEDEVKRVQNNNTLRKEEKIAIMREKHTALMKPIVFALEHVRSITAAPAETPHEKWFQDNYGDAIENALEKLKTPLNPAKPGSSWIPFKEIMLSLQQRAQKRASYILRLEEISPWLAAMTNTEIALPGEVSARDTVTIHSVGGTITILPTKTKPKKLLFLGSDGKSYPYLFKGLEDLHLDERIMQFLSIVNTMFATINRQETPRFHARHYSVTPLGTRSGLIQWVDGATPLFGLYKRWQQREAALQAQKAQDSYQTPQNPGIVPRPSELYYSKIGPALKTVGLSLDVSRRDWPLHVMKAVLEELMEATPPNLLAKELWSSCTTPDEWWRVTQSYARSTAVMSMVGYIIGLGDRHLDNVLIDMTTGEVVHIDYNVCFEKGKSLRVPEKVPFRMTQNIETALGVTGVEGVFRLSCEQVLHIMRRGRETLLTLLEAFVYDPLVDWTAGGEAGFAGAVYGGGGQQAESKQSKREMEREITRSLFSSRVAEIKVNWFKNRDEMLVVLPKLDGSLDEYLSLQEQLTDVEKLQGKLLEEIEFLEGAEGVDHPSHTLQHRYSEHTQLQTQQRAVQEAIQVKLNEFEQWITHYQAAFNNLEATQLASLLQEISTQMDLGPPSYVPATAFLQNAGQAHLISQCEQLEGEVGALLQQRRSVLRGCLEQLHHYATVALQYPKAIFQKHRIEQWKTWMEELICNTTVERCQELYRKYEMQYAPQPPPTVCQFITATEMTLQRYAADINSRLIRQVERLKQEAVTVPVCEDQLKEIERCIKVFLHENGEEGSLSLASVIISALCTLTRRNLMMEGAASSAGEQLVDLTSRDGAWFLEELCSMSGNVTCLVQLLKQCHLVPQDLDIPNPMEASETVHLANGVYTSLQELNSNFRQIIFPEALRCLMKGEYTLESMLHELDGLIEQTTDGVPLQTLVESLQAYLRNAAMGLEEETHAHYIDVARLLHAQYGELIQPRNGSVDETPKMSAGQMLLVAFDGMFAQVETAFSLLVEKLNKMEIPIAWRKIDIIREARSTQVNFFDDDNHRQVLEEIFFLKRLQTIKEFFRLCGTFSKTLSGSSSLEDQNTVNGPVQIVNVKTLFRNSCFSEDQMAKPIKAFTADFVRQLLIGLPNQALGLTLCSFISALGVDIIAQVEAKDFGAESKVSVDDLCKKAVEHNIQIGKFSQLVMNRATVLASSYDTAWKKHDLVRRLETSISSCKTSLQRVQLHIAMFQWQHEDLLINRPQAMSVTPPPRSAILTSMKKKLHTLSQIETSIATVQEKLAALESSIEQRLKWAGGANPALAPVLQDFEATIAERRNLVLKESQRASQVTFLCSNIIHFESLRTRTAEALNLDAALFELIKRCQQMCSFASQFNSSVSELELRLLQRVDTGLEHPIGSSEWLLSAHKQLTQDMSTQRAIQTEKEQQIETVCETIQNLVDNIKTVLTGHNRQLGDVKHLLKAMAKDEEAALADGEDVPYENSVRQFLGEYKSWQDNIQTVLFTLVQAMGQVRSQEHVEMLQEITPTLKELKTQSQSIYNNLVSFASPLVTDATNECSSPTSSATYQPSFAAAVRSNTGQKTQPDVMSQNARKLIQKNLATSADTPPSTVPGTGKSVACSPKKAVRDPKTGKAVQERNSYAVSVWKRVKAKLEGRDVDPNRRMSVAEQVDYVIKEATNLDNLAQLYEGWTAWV
Sequence of RAC-gamma serine/threonine-protein kinase (Homo sapiens) (Q9Y243 whole entry): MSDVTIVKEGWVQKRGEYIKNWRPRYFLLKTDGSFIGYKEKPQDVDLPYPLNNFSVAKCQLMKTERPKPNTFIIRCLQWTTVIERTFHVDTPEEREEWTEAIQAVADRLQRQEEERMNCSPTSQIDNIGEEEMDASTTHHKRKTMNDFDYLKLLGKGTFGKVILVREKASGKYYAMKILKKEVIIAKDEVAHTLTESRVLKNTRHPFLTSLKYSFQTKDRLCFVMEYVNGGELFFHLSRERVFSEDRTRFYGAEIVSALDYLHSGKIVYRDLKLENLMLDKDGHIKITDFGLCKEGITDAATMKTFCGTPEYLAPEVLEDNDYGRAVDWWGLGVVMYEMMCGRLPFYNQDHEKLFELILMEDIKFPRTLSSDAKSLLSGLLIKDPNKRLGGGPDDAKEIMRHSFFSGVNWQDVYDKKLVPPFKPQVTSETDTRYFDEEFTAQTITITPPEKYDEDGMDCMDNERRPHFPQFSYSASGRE
Sequence of Tyrosine-protein kinase CSK (P41240 2-450 limits assumed): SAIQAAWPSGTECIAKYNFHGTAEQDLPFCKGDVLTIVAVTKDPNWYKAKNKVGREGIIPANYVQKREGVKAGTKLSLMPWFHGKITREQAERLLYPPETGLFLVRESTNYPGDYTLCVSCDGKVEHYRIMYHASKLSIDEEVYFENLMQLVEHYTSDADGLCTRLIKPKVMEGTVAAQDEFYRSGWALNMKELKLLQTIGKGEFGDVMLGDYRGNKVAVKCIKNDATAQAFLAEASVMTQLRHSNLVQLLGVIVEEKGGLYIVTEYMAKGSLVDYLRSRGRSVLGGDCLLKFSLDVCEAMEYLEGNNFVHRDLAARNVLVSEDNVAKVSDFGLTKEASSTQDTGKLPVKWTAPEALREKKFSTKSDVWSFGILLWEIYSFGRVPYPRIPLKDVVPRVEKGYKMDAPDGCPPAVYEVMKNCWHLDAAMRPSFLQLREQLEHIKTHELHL
Sequence of Serine/threonine-protein kinase Chk2 (Homo sapiens) (O96017 whole entry): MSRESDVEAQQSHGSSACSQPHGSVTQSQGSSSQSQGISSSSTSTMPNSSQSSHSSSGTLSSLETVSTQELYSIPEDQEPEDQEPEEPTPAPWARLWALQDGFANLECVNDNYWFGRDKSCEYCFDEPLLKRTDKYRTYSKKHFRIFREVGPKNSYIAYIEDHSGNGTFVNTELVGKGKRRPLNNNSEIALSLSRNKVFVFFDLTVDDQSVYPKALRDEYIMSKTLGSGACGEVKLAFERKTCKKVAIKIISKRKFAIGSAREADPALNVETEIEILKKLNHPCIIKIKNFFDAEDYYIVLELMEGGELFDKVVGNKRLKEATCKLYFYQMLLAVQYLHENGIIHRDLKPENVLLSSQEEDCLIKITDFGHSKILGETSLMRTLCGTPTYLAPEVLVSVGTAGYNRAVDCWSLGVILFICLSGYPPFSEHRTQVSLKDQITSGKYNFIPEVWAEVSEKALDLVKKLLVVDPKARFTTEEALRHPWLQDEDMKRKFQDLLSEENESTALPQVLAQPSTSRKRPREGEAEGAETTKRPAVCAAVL

SMILES | inhibition [1] [%] | inhibition [2] [%] | inhibition [3] [%] | inhibition [4] [%] | inhibition [5] [%] | inhibition [6] [%] | inhibition [7] [%] | inhibition [8] [%] | inhibition [9] [%] | inhibition [10] [%] | inhibition [11] [%] | inhibition [12] [%]
CNc1cc(Oc2cc(C(=O)Nc3cc(-n4cnc(C)c4)cc(C(F)(F)F)c3)ccc2C)ncn1 | 18.4 | -2.8 |  |  |  |  |  |  |  |  |  | 
CCN1CCN(Cc2ccc(NC(=O)c3ccc(C)c(Oc4ccnc5[nH]ccc45)c3)cc2C(F)(F)F)CC1 |  |  | 85.5 | -0.8 | 5.1 | 3.2 | -1.8 | 4.5 | 3 | 40.5 | 2.4 | 42.1
CCN1CCN(Cc2ccc(NC(=O)c3ccc(C)c(/C=C/c4cnc5[nH]ccc5c4OC)c3)cc2C(F)(F)F)CC1 |  |  | > 90 | 19.3 | 11.5 | 14.7 | 25.1 | 19.4 | 33.7 | 39.6 | 5 | 43.4
CNc1cc(Oc2cc(C(=O)Nc3cc(N4CCN(C)CC4)cc(C(F)(F)F)c3)ccc2C)ncn1 | 7 | 26.9 |  |  |  |  |  |  |  |  |  | 
